Among the data in PubChem BioAssay AID493016 (Southern Research Specialized Biocontainment Screening …, 2011) are IC50 values, retold here.

pIC50: −log10 of the molar value. Active and inactive are the calls of the source.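 The calls were made as follows: active = compounds blocking at least half of virus-caused cell death at some tested dose; inactive = the rest.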

The IC50 is the concentration that inhibits the measured activity by half. One may read the pIC50 as −log10 of the IC50, conventionally taken in molar units.

The assay concerns HEp-2 RSV Long CPE inhibition, luminescence. Nature of the assay: inhibitors of RSV-induced HEp-2 cell death – RSV Long, synthesized compounds, set 4, dose response (AID 493016). The gist of the method:
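Assay system: HEp-2 human cells infected with respiratory syncytial virus strain Long; reagent: RSV Long, MOI 0.45; timing: six-day compound and virus exposure at 37 °C; detection: luminescence-based measurement of virus-induced cytopathic effect; repeats: triplicate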

On to `Cc1ccc2c(c1)CCN2C(=O)[C@@H]1CCCN1S(=O)(=O)c1cccc2cccnc12`, for which the IC50 was > 50 µM (inactive).
Turning to `O=C([C@@H]1CCCN1S(=O)(=O)c1cccc2cccnc12)N1CCc2ccccc21`, the IC50 was > 50 µM (inactive).
In the case of `CC(C)c1ccccc1NC(=O)[C@@H]1CCCN1S(=O)(=O)c1cccc2cccnc12`, the negative-log IC50 (pIC50) is 4.96.
`Cc1ccc(NC(=O)[C@@H]2CCCN2S(=O)(=O)c2cccc3cccnc23)c(C)n1`: the IC50 is > 50 µM (inactive).
Same read-out and setting: the same measure for `O=C(Nc1ccccc1)[C@@H]1CCCN1S(=O)(=O)c1cccc2cccnc12`: > 50 µM (inactive).
Regarding `COc1ccccc1CNC(=O)C1CCN(S(=O)(=O)c2cccc3nonc23)CC1`, the pIC50 is 5.51.
